In ChEMBL document CHEMBL1144702, “Synthesis and structure-activity relationship studies on tryprostatin A, an inhibitor of breast cancer resistance protein” (Bioorg Med Chem, 2008):
Calls of active or inactive are those of the source. The calls are words filed in the database; no cut-off is given here.

Legend:
[1] = Cytotoxicity against human H520 cells after 72 hrs by Cell Titer 96 Aqueous Non-Radioactive assay; assay type: functional; conditions: NCI-H520, 72 h
Method in brief: (§1)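 MCF7, NCI-H520 and PC-3 cells in RPMI-1640 + 10% FBS, 2 mM L-glutamine, 0.1 mM non-essential amino acids; 1 × 10^4 cells/well, 24 h at 37 °C, then drug in DMSO or EtOH (<1%) for 72 h. Cells under 50% survival at 100 μM retested over further concentrations for GI50. MTS/PMS read at 490 nm, blank subtracted, versus vehicle wells; quadruplicate or more.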

MCF7 [2] = test: Cytotoxicity against human MCF7 cells after 72 hrs by Cell Titer 96 Aqueous Non-Radioactive assay; assay type: functional; conditions: MCF7, 72 h; method in brief: as §1
PC-3 [3] = test: Cytotoxicity against human PC3 cells after 72 hrs by Cell Titer 96 Aqueous Non-Radioactive assay; assay type: functional; conditions: PC-3, 72 h; method in brief: as §1
[4] = Inhibition of tubulin polymerization in presence of microtubule-associated proteins at 60 uM
Method in brief: (§2)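 Tubulin containing MAPs in PME buffer (100 mM PIPES pH 6.9, 2 mM EGTA, 1 mM MgSO4) with GTP and drug in DMSO, tubulin added last; 37 °C, absorbance change at 351 nm over 10 min. Drug concentration varied across runs for delta absorbance versus concentration curves; colchicine standard curves made for each tubulin batch.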

[5] = Cytotoxicity against human H520 cells at 10 uM after 72 hrs by Cell Titer 96 Aqueous Non-Radioactive assay; assay type: functional; conditions: NCI-H520, 72 h, read-out: Inhibition
Method in brief: (§3)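 MCF7, NCI-H520 or PC-3 cells (RPMI-1640, 10% FBS) plated 1 × 10^4/well, 24 h at 37 °C, exposed 72 h to drug at 10 or 100 μM in DMSO or EtOH vehicle (controls usually 0.2%). Survival by MTS/PMS formazan absorbance at 490 nm, plate blank subtracted, as percent of vehicle wells; quadruplicate; etoposide or m-AMSA positive controls.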

[6] = Cytotoxicity against human H520 cells at 100 uM after 72 hrs by Cell Titer 96 Aqueous Non-Radioactive assay; assay type: functional; conditions: NCI-H520, 72 h, read-out: Inhibition; method in brief: as §3
MCF7 [7] = test: Cytotoxicity against human MCF7 cells at 10 uM after 72 hrs by Cell Titer 96 Aqueous Non-Radioactive assay; assay type: functional; conditions: MCF7, 72 h, read-out: Inhibition; method in brief: as §3
MCF7 [8] = test: Cytotoxicity against human MCF7 cells at 100 uM after 72 hrs by Cell Titer 96 Aqueous Non-Radioactive assay; assay type: functional; conditions: MCF7, 72 h, read-out: Inhibition; method in brief: as §3
PC-3 [9] = test: Cytotoxicity against human PC3 cells at 10 uM after 72 hrs by Cell Titer 96 Aqueous Non-Radioactive assay; assay type: functional; conditions: PC-3, 72 h, read-out: Inhibition; method in brief: as §3
PC-3 [10] = test: Cytotoxicity against human PC3 cells at 100 uM after 72 hrs by Cell Titer 96 Aqueous Non-Radioactive assay; assay type: functional; conditions: PC-3, 72 h, read-out: Inhibition; method in brief: as §3
CCRF-CEM = test: Cytotoxicity against human CCRF-CEM cells; assay type: functional
[11] = Cytotoxicity against human HL60 (TB) cells; assay type: functional; conditions: HL-60
K562 = test: Cytotoxicity against human K562 cells; assay type: functional
MOLT-4 = test: Cytotoxicity against human MOLT4 cells; assay type: functional
RPMI-8226 = test: Cytotoxicity against human RPMI8226 cells; assay type: functional
SR = test: Cytotoxicity against human SR cells; assay type: functional
HOP-92 = test: Cytotoxicity against human HOP92 cells; assay type: functional
EKVX = test: Cytotoxicity against human EKVX cells; assay type: functional
COLO 205 = test: Cytotoxicity against human COLO205 cells; assay type: functional
HT-29 = test: Cytotoxicity against human HT29 cells; assay type: functional
OVCAR-3 = test: Cytotoxicity against human OVCAR-3 cells; assay type: functional
IGROV-1 = test: Cytotoxicity against human IGROV1 cells; assay type: functional
DU-145 = test: Cytotoxicity against human DU145 cells; assay type: functional
LOX IMVI = test: Cytotoxicity against human LOX IMVI cells; assay type: functional
[12] = Cytotoxicity against human […]; assay type: functional
BT-549 = test: Cytotoxicity against human BT549 cells; assay type: functional
UO-31 = test: Cytotoxicity against human UO31 cells; assay type: functional
[13] = Inhibition of tubulin polymerization in presence of microtubule-associated proteins; method in brief: as §2
[14] = Antiproliferative activity against mouse tsFT210 cells after 48 hrs by WST-8 assay; assay type: functional, cell-based; conditions: tsFT210, 48 h
Method in brief: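 tsFT210 cells (temperature-sensitive cdc2 mutant from mouse mammary carcinoma FM3A), kept in RPMI 1640 with 10% fetal calf serum at 32 °C; exponentially growing cells exposed to compound at 32 °C for 48 h, then WST-8 added for 4 h at 37 °C; absorbance at 450 nm read to estimate cell number; IC50 reported.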

[15] = Cell cycle arrest in mouse tsFT210 cells assessed as accumulation at M phase at 30 uM after 18 hrs by flow cytometry; assay type: functional, cell-based
Method in brief: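 Murine temperature-sensitive cdc2 mutant tsFT210 cells (from FM3A), kept in RPMI 1640 + 10% FCS at permissive 32 °C; seeded 1x10^5 cells/mL, preincubated 1 h at 32 °C, compound added, 18 h at 32 °C. Microscopy, then propidium iodide (50 μg/mL, 0.1% sodium citrate, 0.2% NP-40) flow cytometry for DNA content; Carnoy-fixed nuclei stained with Hoechst 33258.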

[16] = biological target: DNA topoisomerase 2-alpha (Homo sapiens) (UniProt P11388); test: Inhibition of topoisomerase 2 assessed as relaxation of supercoiled DNA at 100 uM
[17] = Cell cycle arrest in mouse tsFT210 cells assessed as accumulation at M phase at 100 uM after 18 hrs by flow cytometry; assay type: functional, cell-based
Method in brief: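 Synchronous-culture assay: tsFT210 cells seeded at 1x10^5 cells/mL, preincubated 1 h at 32 °C, then incubated with compound 18 h at 32 °C; morphology checked by microscopy; DNA content by flow cytometry after staining with 50 μg/mL propidium iodide, 0.1% sodium citrate, 0.2% NP-40; nuclei/chromosomes stained with Hoechst 33258 after KCl swelling and Carnoy fixation.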

Chain of DNA topoisomerase 2-alpha (Homo sapiens) (P11388 whole entry): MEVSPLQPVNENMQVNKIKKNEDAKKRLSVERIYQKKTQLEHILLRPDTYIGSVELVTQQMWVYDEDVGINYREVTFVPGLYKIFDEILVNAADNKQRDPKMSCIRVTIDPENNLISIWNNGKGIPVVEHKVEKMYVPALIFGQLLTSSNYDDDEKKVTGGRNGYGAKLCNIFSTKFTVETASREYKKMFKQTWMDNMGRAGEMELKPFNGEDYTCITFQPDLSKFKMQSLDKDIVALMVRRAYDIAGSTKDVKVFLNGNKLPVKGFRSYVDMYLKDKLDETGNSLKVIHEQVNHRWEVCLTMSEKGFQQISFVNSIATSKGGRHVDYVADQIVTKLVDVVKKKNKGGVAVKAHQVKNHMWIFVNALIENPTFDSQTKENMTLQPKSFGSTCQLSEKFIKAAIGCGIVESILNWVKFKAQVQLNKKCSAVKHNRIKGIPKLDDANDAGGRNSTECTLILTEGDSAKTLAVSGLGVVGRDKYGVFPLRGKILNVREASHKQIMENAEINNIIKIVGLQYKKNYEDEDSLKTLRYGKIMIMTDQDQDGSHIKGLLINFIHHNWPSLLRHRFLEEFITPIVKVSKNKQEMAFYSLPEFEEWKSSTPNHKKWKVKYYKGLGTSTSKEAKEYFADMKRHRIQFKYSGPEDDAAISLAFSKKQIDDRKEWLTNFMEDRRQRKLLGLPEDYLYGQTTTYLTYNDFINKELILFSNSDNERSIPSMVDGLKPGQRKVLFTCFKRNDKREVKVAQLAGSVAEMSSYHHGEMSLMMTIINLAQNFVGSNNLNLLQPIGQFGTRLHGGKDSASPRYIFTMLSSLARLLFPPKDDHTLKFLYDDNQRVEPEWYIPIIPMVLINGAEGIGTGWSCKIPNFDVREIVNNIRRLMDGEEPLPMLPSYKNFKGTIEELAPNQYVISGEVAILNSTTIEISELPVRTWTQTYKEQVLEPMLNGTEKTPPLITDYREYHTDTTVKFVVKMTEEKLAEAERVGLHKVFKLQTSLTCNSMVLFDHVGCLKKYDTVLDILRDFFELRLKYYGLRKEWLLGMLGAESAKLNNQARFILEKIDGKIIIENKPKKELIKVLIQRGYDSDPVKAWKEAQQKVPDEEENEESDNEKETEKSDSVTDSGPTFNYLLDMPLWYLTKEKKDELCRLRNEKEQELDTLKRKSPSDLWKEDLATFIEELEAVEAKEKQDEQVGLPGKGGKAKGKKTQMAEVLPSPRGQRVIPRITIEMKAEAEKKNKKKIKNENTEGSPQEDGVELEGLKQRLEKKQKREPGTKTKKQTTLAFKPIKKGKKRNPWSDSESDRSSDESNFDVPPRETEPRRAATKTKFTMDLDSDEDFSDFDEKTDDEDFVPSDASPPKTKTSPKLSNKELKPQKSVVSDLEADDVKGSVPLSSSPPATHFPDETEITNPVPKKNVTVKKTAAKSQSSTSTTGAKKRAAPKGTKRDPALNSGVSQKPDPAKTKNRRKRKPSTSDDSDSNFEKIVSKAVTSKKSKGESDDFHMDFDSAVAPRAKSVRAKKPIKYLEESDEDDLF

| Compound | GI50 (MCF7 [2]) [µM] | GI50 (PC-3 [3]) [µM] | percent cell survival relative to vehicle at 10 µM [5] [%] | cell survival (% of vehicle control) at 100 µM [6] [%] | cell survival (% of vehicle control) at 10 µM (MCF7 [7]) [%] | cell survival (% of vehicle control) at 100 µM (MCF7 [8]) [%] | percent cell survival relative to vehicle control at 10 µM (PC-3 [9]) [%] | percent cell survival at 100 µM (PC-3 [10]) [%] | GI50 (CCRF-CEM) [µM] | GI50 [11] [µM] | GI50 (K562) [µM] | GI50 (RPMI-8226) [µM] | GI50 (SR) [µM] | GI50 (EKVX) [µM] | GI50 (COLO 205) [µM] | GI50 (OVCAR-3) [µM] | GI50 (IGROV-1) [µM] | GI50 (DU-145) [µM] | GI50 (LOX IMVI) [µM] | GI50 [12] [µM] | other results |
| --- | --- | --- | --- | --- | --- | --- | --- | --- | --- | --- | --- | --- | --- | --- | --- | --- | --- | --- | --- | --- | --- |
| COc1cc([C@@H]2c3cc4c(cc3[C@@H](O[C@@H]3O[C@@H]5CO[C@@H](C)O[C@H]5[C@H](O)[C@H]3O)[C@H]3COC(=O)[C@H]23)OCO4)cc(OC)c1O [ETOPOSIDE] | 55.6 | 11.1 |  |  |  |  |  |  |  |  |  |  |  |  |  |  |  |  |  |  | GI50 [1]: 8.7 µM |
| CC(C)=CCc1[nH]c2ccccc2c1C[C@@H]1NC(=O)[C@H]2CCCN2C1=O |  |  | 88.3 | 0.1 | 73.6 | 0 | 59.3 | 0.2 | 3.22 | 22.4 | 20.1 | 5.54 | 9.46 | 6.9 | 17.7 | 9.69 | 11.5 | 14 | 9.23 | 14.9 | inhibition [4]: < 2%; GI50 [1]: 11.9 µM; GI50 (MOLT-4): 5.96 µM; GI50 (HOP-92): 1.7 µM; GI50 (HT-29): 5.25 µM; GI50 (BT-549): 13.2 µM; GI50 (UO-31): 14.7 µM |
| COc1ccc2c(C[C@@H]3NC(=O)[C@@H]4CCCN4C3=O)c(CC=C(C)C)[nH]c2c1 [TRYPROSTATIN A] | > 100 | 94 | 80.1 | 79.4 | > 100 | 95 | 99.2 | 95.6 | > 100 | 11.3 | 2.73 | 37.1 | 5.68 | > 100 | > 100 | > 100 | 90.5 | > 100 | > 100 | > 100 | IC50 [13]: 250 µM; GI50 (HOP-92): 21.2 µM; GI50 (BT-549): 79.7 µM; GI50 (UO-31): > 100 µM; IC50 [14]: 68 µM; Activity [15]: Active |
| CC(C)=CCc1[nH]c2ccccc2c1C[C@H]1NC(=O)[C@H]2CCCN2C1=O | 40 | 21.2 | > 100 | 99.8 | > 100 | > 100 | 95.8 | 78.9 | 25.1 | 29 | 25.8 | 12.9 | 12.1 | 39.4 | 21.2 | 38.2 | 16 | > 50 | > 50 | 11.9 | Activity [16]: inactive; IC50 [13]: > 700 µM; GI50 (MOLT-4): 21 µM; GI50 (HT-29): 37.5 µM; GI50 (BT-549): 7.21 µM; GI50 (UO-31): 12.6 µM |
| COc1ccc2c(C[C@@H]3NC(=O)[C@H](Cc4ccccc4)NC3=O)c[nH]c2c1 |  |  |  |  |  |  |  |  |  |  |  |  |  |  |  |  |  |  |  |  | Activity [17]: Active; IC50 [14]: 100 µM |
